pEC50: −log10 of the molar value.

For data set [1], the system named is Human immunodeficiency virus 2. The data set can be described thus: Antiviral activity against HIV2 ROD in CEM cells assessed as inhibition of virus-induced cytopathogenicity after 4 days. The format is functional, organism-based. The settings on record: Human immunodeficiency virus 2, ROD, CCRF-CEM, 96 h. The method, boiled down: (§1)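 CEM cells at 4 × 10⁵/mL infected with about 100 CCID₅₀ per mL of cell suspension (HIV-1 IIIB or HIV-2 ROD). Infected suspension mixed 1:1 with serial compound dilutions. Giant cell formation scored microscopically after 4 days. EC₅₀ is the concentration inhibiting virus-induced cytopathicity by 50%.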
For orientation: Protection from cytopathic effect is a common read-out in antiviral testing.

The nature of data set [2]: Cytotoxicity against mock-infected human CEM cells assessed as reduction of cell viability after 4 days. It is filed as cell-based. The settings on record: mock-infected CEM (CCRF-CEM) cells. The method, boiled down: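 Mock-infected CEM cells, plated as in the parallel infection assay at 4 × 10⁵/mL, mixed 1:1 with serial compound dilutions. CC₅₀ is the concentration reducing the number of viable cells by 50%.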

Data set [3] relates to Human immunodeficiency virus 1. Kind of data set: Antiviral activity against HIV1 3B in CEM cells assessed as inhibition of virus-induced cytopathogenicity after 4 days. It is filed as functional, organism-based. The note with it: Human immunodeficiency virus 1, 3B, CCRF-CEM, 96 h. The method, boiled down:
as §1

Data set [4] relates to Human immunodeficiency virus 1. Kind of data set: Antiviral activity against HIV1 in MT4 cells. It is filed as functional, organism-based. The settings on record: Human immunodeficiency virus 1, MT4.

The pEC50 is the EC50 on a negative log10 scale, so that one unit is a factor of ten. The term CC50 denotes the concentration at which the toxic effect on the cells reaches its halfway point. Take `Cc1cn([C@@H]2O[C@H](CO[Si](C)(C)C(C)(C)C)[C@@]3(NS(=O)(=O)C(c4ccccc4)=C3N)[C@H]2O[Si](C)(C)C(C)(C)C)c(=O)[nH]c1=O`: the pEC50 in data set [1] and in data set [3] was no more than 5.70 in each case. For the same compound, the CC50 at 96 h in data set [2] was no less than 10 µM.
As to `Cc1cn([C@@H]2O[C@H](CO[Si](C)(C)C(C)(C)C)[C@@]3(OS(=O)(=O)C=C3N)[C@H]2O[Si](C)(C)C(C)(C)C)c(=O)[nH]c1=O`, the pEC50 in data set [1] was less than 5.40. The half-maximal cytotoxic concentration (CC50) at 96 h in data set [2] came out at 16 µM.
With `Cc1cn([C@@H]2O[C@H](CO[Si](C)(C)C(C)(C)C)[C@@]3(NS(=O)(=O)C(c4ccccc4)=C3N)[C@H]2O[Si](C)(C)C(C)(C)C)c(=O)n(C(=O)OC(C)(C)C)c1=O`, the pEC50 in data set [1] was 4.52; in data set [3], less than 4.30. In addition, the CC50 at 96 h in data set [2] was no less than 10 µM.
Turning to `Cc1cn([C@@H]2O[C@H](CO[Si](C)(C)C(C)(C)C)[C@@]3(NS(=O)(=O)C=C3N)[C@H]2O[Si](C)(C)C(C)(C)C)c(=O)[nH]c1=O`, the figures for the pEC50 in data set [1], in data set [4] and in data set [3] were less than 4.00, 6.89 and 6.48, respectively. The CC50 at 96 h in data set [2] is 19.1 µM.
`Cc1cn([C@@H]2O[C@H](CO[Si](C)(C)C(C)(C)C)[C@@]3(NS(=O)(=O)C(c4ccccc4)=C3N)[C@H]2O[Si](C)(C)C(C)(C)C)c(=O)n(C)c1=O`: the negative logarithm of the EC50 (pEC50) in data set [1] and in data set [3] was less than 4.30 throughout. In addition, the CC50 at 96 h in data set [2] is no less than 10 µM.
With `Cc1cn([C@@H]2O[C@H](CO[Si](C)(C)C(C)(C)C)[C@]3(C(N)=C(c4ccccc4)S(=O)(=O)N3C)[C@H]2O[Si](C)(C)C(C)(C)C)c(=O)n(C)c1=O`, the pEC50 in data set [1] and in data set [3] was less than 5.70 each time. In data set [2], the CC50 at 96 h is 10.9 µM.
With `CCn1c(=O)c(C)cn([C@@H]2O[C@H](CO[Si](C)(C)C(C)(C)C)[C@@]3(NS(=O)(=O)C(c4ccccc4)=C3N)[C@H]2O[Si](C)(C)C(C)(C)C)c1=O`, the pEC50 in data set [1] and in data set [3] was less than 4.30 each time. Besides, the CC50 at 96 h in data set [2] is no less than 10 µM.

Values taken from ChEMBL document CHEMBL1144701, “Synthesis and anti-HIV1 biological activity of novel 5''-ATSAO compounds” (Bioorg Med Chem, 2008).
